In paper PMC10405366 (Molecular pharmaceutics, 2023):

Columns and labels:
[1] = system: female athymic nude (nu/nu) mice; test: 14 day tolerability study, IP every 2 days; format: in vivo, mouse
How it was run: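 Female athymic nude mice (CrTac:NCr-Foxn1nu, 7–8 weeks) were randomized, n = 5 per group. Parent compound was given at 0.1, 0.25, 0.5 or 1.0 mg/kg, or the succinate at molar-equivalent 0.114, 0.285, 0.570 or 1.14 mg/kg. Vehicle was Tween80:Captex200:0.9% saline (8:2:90 v/v). Dosing was IP every 2 days for 14 days. Body weight was recorded every 2 days before dosing, and gross necropsy plus H&E histopathology were done.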

[2] = cited from earlier work
[3] = Stability in Tween80:Captex200P:0.9% saline formulation; format: physicochemical
How it was run: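 The dried succinate was taken up in Tween 80:Captex 200P at 1 mg/mL. It was vortexed 30 s, sonicated 30 min and shaken about 16 h at 100 rpm at room temperature. It was then diluted in 0.9% saline to 0.1 mg/mL and serially diluted to 0.05 and 0.025 mg/mL. At 0, 1 and 4 h, aliquots were diluted 20-fold in acetone, with storage at 4 °C in between. Analysis was by UPLC-PDA-HRMS against acetone standards.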

[4] = Stability in mouse plasma lithium heparin and QC extracts; format: in vitro ADME
OVCAR3 = test: Cell viability assay; format: cell-based, human; conditions: OVCAR3
How it was run: (§1)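 RPMI1640 (OVCAR3, OVCAR4, MDA-MB-435) or DMEM (OVCAR8, MDA-MB-231) was used, with 10% FBS and penicillin/streptomycin. Cells were STR-validated and kept below 20 passages. Cells were plated at 5000 per well overnight, then given test compound at final 0.95–250 nM (nine levels, 0.5% DMSO) for 72 h at 37 °C. Viability was read by CellTiter-Blue absorbance, and IC50 was taken relative to DMSO. Paclitaxel (0.39–100 nM) was the control, with three biological replicates.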

[5] = system: female athymic nude (nu/nu) mice; test: Tolerability study: hematology; format: in vivo, mouse
How it was run: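 Athymic nude mice (n = 5 per group) received test compound or the Tween80:Captex200:saline vehicle IP every 2 days for 14 days. About 2–4 h after the last dose, mice were killed with CO2 and blood was drawn by cardiac puncture. Complete blood counts and serum chemistry were run by a pathology core. Values are given as means ± SD, n = 3–5.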

OVCAR8 = test: Cell viability assay; format: cell-based, human
How it was run: as §1

OVCAR4 = test: Cell viability assay; format: cell-based, human
How it was run: as §1

[6] = system: OVCAR8-RFP cells xenografted IP; test: OVCAR8-RFP IP xenograft; format: in vivo, mouse
[7] = 0.114 mg/kg IP every 2 days, 14 days
[8] = 0.285 mg/kg IP every 2 days, 14 days
[9] = 1.14 mg/kg IP every 2 days, removed at 8 days
[10] = 0.10 mg/kg IP every 2 days, 14 days
[11] = 0.25 mg/kg IP every 2 days, 14 days
[12] = 1.00 mg/kg IP every 2 days, removed at 8 days

CN1C(=O)[C@]23SS[C@@]1(C)C(=O)N2[C@H]1Nc2ccccc2[C@@]1([C@@]12c4ccccc4N[C@@H]1N1C(=O)[C@]4(C)SS[C@]1(C(=O)N4C)[C@H]2OC(=O)CCC(=O)O)[C@@H]3O [verticillin A succinate]
early removal of mice ([1]; 0.570 mg/kg IP every 2 days): 13 day of treatment
early removal of mice ([1]; 1.14 mg/kg IP every 2 days): 8 days of treatment
tolerability ([1]; two higher dose levels, 0.570 and 1.14 mg/kg IP every 2 days): poorly tolerated
tolerability ([1]; two lower dose levels, 0.114 and 0.285 mg/kg IP every 2 days, 14 days): well tolerated
solubility [2]: greatly improved solubility
verticillin A succinate levels in formulation ([3]; 4 h after preparation, stored at 4 °C): below the detection limit (BDL) or NF
stability in formulation ([3]; Tween80:Captex200P:0.9% saline, 0.1, 0.05 and 0.025 mg/mL, degrades almost immediately to verticillin A): not stable
verticillin A succinate levels in formulation ([3]; immediately after preparation, all concentration levels tested): below the quantitation limit (BQL) or not found/detected (NF)
stability in mouse plasma lithium heparin [4]: poor stability
stability of QC extracts ([4]; 4 °C autosampler, after approximately 19 h): not stable
cytotoxic activity (OVCAR3): pronounced cytotoxic activities
MCH [5, 7]: 14.6 ± 0.2 pg
MCHC [5, 7]: 32.8 ± 0.6 g/dL
MCV [5, 7]: 44.4 ± 1.2 fL
MPV [5, 7]: 7.9 ± 0.2 fL
PCT [5, 7]: 0.754 ± 0.093%
PDW [5, 7]: 47.5 ± 2.5%
RBC [5, 7]: 8.95 ± 0.15 M/μL
RDW [5, 7]: 13.9 ± 0.4%
Reticulocyte # [5, 7]: 11.3 ± 12.9 K/μL
WBC # [5, 7]: 6.52 ± 1.73 K/μL
basophil # [5, 7]: 0.01 ± 0.01 K/μL
eosinophil # [5, 7]: 0.01 ± 0.01 K/μL
hematocrit [5, 7]: 39.7 ± 1.4%
hemoglobin [5, 7]: 13.0 ± 0.2 g/dL
lymphocyte # [5, 7]: 3.81 ± 1.09 K/μL
monocyte # [5, 7]: 0.36 ± 0.10 K/μL
neutrophil # [5, 7]: 2.33 ± 0.63 K/μL
nucleated RBCs # [5, 7]: 0 ± 0 K/μL
platelet # [5, 7]: 954 ± 118 K/μL
reticulocyte [5, 7]: 0.13 ± 0.14%
MCH [5, 8]: 14.7 ± 0.2 pg
MCHC [5, 8]: 32.9 ± 0.8 g/dL
MCV [5, 8]: 44.7 ± 0.9 fL
MPV [5, 8]: 7.7 ± 0.07 fL
PCT [5, 8]: 0.722 ± 0.072%
PDW [5, 8]: 48.2 ± 2.2%
RBC [5, 8]: 9.15 ± 0.22 M/μL
RDW [5, 8]: 14.1 ± 0.6%
Reticulocyte # [5, 8]: 6.3 ± 13.7 K/μL
WBC # [5, 8]: 5.99 ± 1.11 K/μL
basophil # [5, 8]: 0.01 ± 0.01 K/μL
eosinophil # [5, 8]: 0.02 ± 0.02 K/μL
hematocrit [5, 8]: 40.9 ± 1.2%
hemoglobin [5, 8]: 13.5 ± 1.8 g/dL
lymphocyte # [5, 8]: 3.12 ± 1.25 K/μL
monocyte # [5, 8]: 0.20 ± 0.08 K/μL
neutrophil # [5, 8]: 2.64 ± 0.54 K/μL
nucleated RBCs # [5, 8]: 0 ± 0 K/μL
platelet # [5, 8]: 938 ± 98 K/μL
reticulocyte [5, 8]: 0.07 ± 0.15%
MCH [5, 9]: 15.3 ± 0.4 pg
MCHC [5, 9]: 32.5 ± 1.1 g/dL
MCV [5, 9]: 47.2 ± 1.6 fL
MPV [5, 9]: 7.4 ± 0.1 fL
PCT [5, 9]: 0.701 ± 0.202%
PDW [5, 9]: 51.5 ± 1.4%
RBC [5, 9]: 9.49 ± 0.49 M/μL
RDW [5, 9]: 15.1 ± 0.2%
Reticulocyte # [5, 9]: 0 ± 0 K/μL
WBC # [5, 9]: 6.80 ± 1.14 K/μL
basophil # [5, 9]: 0.07 ± 0.10 K/μL
eosinophil # [5, 9]: 0.10 ± 0.16 K/μL
hematocrit [5, 9]: 44.7 ± 2.7%
hemoglobin [5, 9]: 14.5 ± 0.42 g/dL
lymphocyte # [5, 9]: 2.19 ± 0.61 K/μL
monocyte # [5, 9]: 0.18 ± 0.04 K/μL
neutrophil # [5, 9]: 4.26 ± 0.56 K/μL
nucleated RBCs # [5, 9]: 0 ± 0 K/μL
platelet # [5, 9]: 947 ± 271 K/μL
reticulocyte [5, 9]: 0 ± 0%

CN1C(=O)[C@]23SS[C@@]1(C)C(=O)N2[C@H]1Nc2ccccc2[C@@]1([C@@]12c4ccccc4N[C@@H]1N1C(=O)[C@@]4(C)SS[C@]1(C(=O)N4C)[C@H]2O)[C@@H]3O [verticillin A]
cytotoxic activity (OVCAR8): nanomolar cytotoxic activity
cytotoxic activity (OVCAR4): nanomolar cytotoxic activity
early removal of mice ([1]; 0.5 mg/kg IP every 2 days): 13 day of treatment
early removal of mice ([1]; 1.0 mg/kg IP every 2 days): 8 days of treatment
maximal tolerated IP dose ([1]; IP every 2 days, 14 days, female athymic nude mice): 0.25 mg/kg
tolerability ([1]; two higher dose levels, 0.5 and 1.0 mg/kg IP every 2 days): poorly tolerated
tolerability ([1]; two lower dose levels, 0.100 and 0.250 mg/kg IP every 2 days, 14 days): well tolerated
liver and organ gross morphology ([6]; 0.25 mg/kg in DMSO twice weekly for four weeks): did not demonstrate changes in liver morphology
tumor burden ([6]; 0.25 mg/kg twice weekly for four weeks, compared to DMSO): reduced
cytotoxic activity (OVCAR3): pronounced cytotoxic activities
MCH [5, 10]: 14.6 ± 0.2 pg
MCHC [5, 10]: 32.7 ± 0.7 g/dL
MCV [5, 10]: 44.6 ± 0.2 fL
MPV [5, 10]: 7.9 ± 0.1 fL
PCT [5, 10]: 0.701 ± 0.065%
PDW [5, 10]: 47.4 ± 1.9%
RBC [5, 10]: 9.89 ± 0.33 M/μL
RDW [5, 10]: 13.8 ± 0.5%
Reticulocyte # [5, 10]: 0 ± 0 K/μL
WBC # [5, 10]: 6.01 ± 1.29 K/μL
basophil # [5, 10]: 0.02 ± 0.01 K/μL
eosinophil # [5, 10]: 0.02 ± 0.02 K/μL
hematocrit [5, 10]: 44.1 ± 1.4%
hemoglobin [5, 10]: 14.4 ± 0.3 g/dL
lymphocyte # [5, 10]: 3.94 ± 1.16 K/μL
monocyte # [5, 10]: 0.37 ± 0.09 K/μL
neutrophil # [5, 10]: 1.65 ± 0.15 K/μL
nucleated RBCs # [5, 10]: 0 ± 0 K/μL
platelet # [5, 10]: 892 ± 74 K/μL
reticulocyte [5, 10]: 0 ± 0%
MCH [5, 11]: 15.2 ± 0.4 pg
MCHC [5, 11]: 32.6 ± 1.2 g/dL
MCV [5, 11]: 46.8 ± 1.0 fL
MPV [5, 11]: 7.6 ± 1.1 fL
PCT [5, 11]: 0.735 ± 0.147%
PDW [5, 11]: 48.7 ± 0.8%
RBC [5, 11]: 9.28 ± 0.81 M/μL
RDW [5, 11]: 14.2 ± 0.4%
Reticulocyte # [5, 11]: 8.6 ± 8.3 K/μL
WBC # [5, 11]: 4.22 ± 1.68 K/μL
basophil # [5, 11]: 0.01 ± 0.01 K/μL
eosinophil # [5, 11]: 0.02 ± 0.01 K/μL
hematocrit [5, 11]: 43.5 ± 4.0%
hemoglobin [5, 11]: 14.2 ± 1.3 g/dL
lymphocyte # [5, 11]: 1.72 ± 0.76 K/μL
monocyte # [5, 11]: 0.18 ± 0.06 K/μL
neutrophil # [5, 11]: 2.30 ± 0.98 K/μL
nucleated RBCs # [5, 11]: 0 ± 0 K/μL
platelet # [5, 11]: 964 ± 203 K/μL
reticulocyte [5, 11]: 0.10 ± 0.09%
MCH [5, 12]: 15.4 ± 0.3 pg
MCHC [5, 12]: 33.7 ± 0.7 g/dL
MCV [5, 12]: 45.5 ± 0.6 fL
MPV [5, 12]: 7.7 ± 0.2 fL
PCT [5, 12]: 0.815 ± 0.096%
PDW [5, 12]: 47.3 ± 1.7%
RBC [5, 12]: 9.79 ± 0.75 M/μL
RDW [5, 12]: 16.2 ± 0.9%
Reticulocyte # [5, 12]: 0 ± 0 K/μL
WBC # [5, 12]: 5.97 ± 1.67 K/μL
basophil # [5, 12]: 0.01 ± 0.01 K/μL
eosinophil # [5, 12]: 0.03 ± 0.01 K/μL
hematocrit [5, 12]: 44.6 ± 3.4%
hemoglobin [5, 12]: 15.0 ± 1.0 g/dL
lymphocyte # [5, 12]: 1.63 ± 1.19 K/μL
monocyte # [5, 12]: 0.21 ± 0.29 K/μL
neutrophil # [5, 12]: 4.09 ± 1.30 K/μL
nucleated RBCs # [5, 12]: 0 ± 0 K/μL
platelet # [5, 12]: 1057 ± 146 K/μL
reticulocyte [5, 12]: 0 ± 0%
